Reference: ChEMBL document CHEMBL1127042, “Molecular size and flexibility as determinants of selectivity in the oxidation of N-methyl-4-phenyl-1,2,3,6-tetrahydropyridine analogs by monoamine oxidase A and B” (J Med Chem, 1993)
“And” between values parts separate entries of the source, which are not always exact repeats. Identical values can stand only once. Each block holds one compound with its values, some of them ahead of it.

Legend:
[1] = target: T1, Amine oxidase [flavin-containing] A (Homo sapiens, UniProt P21397); assay: Turnover number against MAO A (umol of substrate/min per umol of enzyme).
T1 sequence (P21397 whole entry): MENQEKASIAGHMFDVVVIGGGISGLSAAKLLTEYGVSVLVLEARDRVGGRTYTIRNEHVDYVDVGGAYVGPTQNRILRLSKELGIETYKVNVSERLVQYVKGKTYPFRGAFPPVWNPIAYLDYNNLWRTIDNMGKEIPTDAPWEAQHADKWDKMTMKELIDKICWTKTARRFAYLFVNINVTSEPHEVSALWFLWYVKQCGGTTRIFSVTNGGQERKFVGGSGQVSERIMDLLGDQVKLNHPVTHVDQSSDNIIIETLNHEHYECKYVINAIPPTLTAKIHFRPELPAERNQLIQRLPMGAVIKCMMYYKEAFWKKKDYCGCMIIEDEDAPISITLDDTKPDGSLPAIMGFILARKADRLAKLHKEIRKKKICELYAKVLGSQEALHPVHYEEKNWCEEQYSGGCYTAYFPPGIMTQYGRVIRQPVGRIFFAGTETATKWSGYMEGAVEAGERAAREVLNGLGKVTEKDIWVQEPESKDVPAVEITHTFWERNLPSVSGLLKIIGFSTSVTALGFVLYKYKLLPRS
Summary of the method: (§1)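 Human liver MAO A expressed in yeast, purified. Initial oxidation rates measured polarographically (O2 uptake) at 30 °C in sodium phosphate buffer, pH 7.2, with 0.2% (w/v) Brij-35. Enzyme was added last to start the reaction, and its amount was set so rates were read within 60-120 s. Vmax came from double-reciprocal plots. TN was Vmax divided by flavin content. Flavin content was found from the optical density change on anaerobic reduction by kynuramine.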

[2] = target: T2, Amine oxidase [flavin-containing] B (Bos taurus, UniProt P56560); assay: Turnover number against MAO B (umol of substrate/min per umol of enzyme).; conditions: cattle
T2 sequence (P56560 whole entry): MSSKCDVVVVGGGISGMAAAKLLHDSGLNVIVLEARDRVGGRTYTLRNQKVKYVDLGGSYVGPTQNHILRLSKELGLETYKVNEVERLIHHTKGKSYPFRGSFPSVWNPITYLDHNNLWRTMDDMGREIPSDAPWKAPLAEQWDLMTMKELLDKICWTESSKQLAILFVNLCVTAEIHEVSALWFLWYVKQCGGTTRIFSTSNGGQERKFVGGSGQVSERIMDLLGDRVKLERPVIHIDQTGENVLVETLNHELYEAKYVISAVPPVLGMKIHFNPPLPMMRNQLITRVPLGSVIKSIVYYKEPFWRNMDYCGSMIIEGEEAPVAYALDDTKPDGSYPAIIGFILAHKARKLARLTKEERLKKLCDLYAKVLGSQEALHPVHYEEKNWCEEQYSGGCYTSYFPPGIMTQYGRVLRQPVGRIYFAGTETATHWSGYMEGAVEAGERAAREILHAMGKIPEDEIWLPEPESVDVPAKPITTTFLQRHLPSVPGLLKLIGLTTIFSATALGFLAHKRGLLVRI
Summary of the method: (§2)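 Beef liver MAO B, purified. Initial oxidation rates measured polarographically at 30 °C in sodium phosphate buffer, pH 7.2, with 0.2% (w/v) Brij-35. The reaction was started by adding enzyme, dosed so rates were measurable within 60-120 s. Vmax came from double-reciprocal plots. Turnover number was Vmax per flavin content. Flavin content came from the optical density change on anaerobic reduction by benzylamine.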

[3] = target: T2, Amine oxidase [flavin-containing] B; assay: Ratio of turnover number(TN)and Km for MAO B; conditions: cattle; summary of the method: as §2
[4] = target: Amine oxidase [flavin-containing] A (Homo sapiens) (UniProt P21397); assay: Ratio between TN and Km against MAO A
[5] = target: T3, MAO A (amine oxidase [flavin-containing] A) (Homo sapiens, UniProt P21397); assay: Michaelis-Menten constant against MAO A.; summary of the method: as §1
T3 sequence (P21397 whole entry): T1 sequence (P21397 whole entry)

[6] = target: T2, Amine oxidase [flavin-containing] B; assay: Ratio between TN and Km against MAO B; conditions: cattle; summary of the method: as §2

Structure (SMILES): CN1CC=C(CCc2cccs2)CC1
TN [1]: 42 min⁻¹
TN [2]: 51.9 min⁻¹
Ratio [3]: 1059
Ratio [4]: 389

Structure (SMILES): CN1CC=C(Cc2cccs2)CC1
TN [1]: 8.4 min⁻¹
TN [2]: 337 min⁻¹
Ratio [3]: 3270
Ratio [4]: 175

Structure (SMILES): CN1CC=C(CCc2ccsc2)CC1
TN [1]: 29.7 min⁻¹
TN [2]: 50.7 min⁻¹
Ratio [3]: 890
Ratio [4]: 228

Structure (SMILES): CN1CC=C(CCc2ccc3ccccc3c2)CC1
TN [1]: 95.9 min⁻¹
TN [2]: 79 min⁻¹
Ratio [3]: 76
Ratio [4]: 2225

Structure (SMILES): CN1CC=C(c2cccs2)CC1
TN [1]: 5.21 min⁻¹
TN [2]: 12 min⁻¹
Ratio [3]: 71
Ratio [4]: 28

Structure (SMILES): CN1CC=C(c2ccc3ccccc3c2)CC1
TN [1]: 10.2 min⁻¹
TN [2]: 73.5 min⁻¹
Ratio [3]: 101
Ratio [4]: 2216

Structure (SMILES): CN1CC=C(c2ccccc2)CC1
TN [1]: 20 min⁻¹
TN [2]: 204 min⁻¹
Ratio [3]: 523
Km [5]: 140 µM
Ratio [4]: 143

Structure (SMILES): CN1CC=C(c2cccc3ccccc23)CC1
TN [1]: 140 min⁻¹
TN [2]: 55 min⁻¹
Ratio [3]: 500
Ratio [4]: 1893

Structure (SMILES): CN1CC=C(Cc2ccsc2)CC1
TN [1]: 13.3 min⁻¹
TN [2]: 153 min⁻¹
Ratio [3]: 785
Ratio [4]: 98

Structure (SMILES): CN1CC=C(c2ccsc2)CC1
TN [1]: 8.14 min⁻¹
TN [2]: 4.17 min⁻¹
Ratio [4]: 80 and 160

Now from value to compound:

TN [1]: 121 min⁻¹
TN [2]: 274 min⁻¹
Ratio [3]: 326
Ratio [4]: 3344
Structure (SMILES): CN1CC=C(Cc2ccc3ccccc3c2)CC1

TN [1]: 443 min⁻¹
TN [2]: 89 min⁻¹
Ratio [3]: 105
Ratio [4]: 2592
Structure (SMILES): CN1CC=C(Cc2cccc3ccccc23)CC1

TN [1]: 137 min⁻¹
TN [2]: 61 min⁻¹
Ratio [3]: 1130
Ratio [4]: 1120
Structure (SMILES): CN1CC=C(CCc2ccccc2)CC1

TN [1]: 244 min⁻¹
TN [2]: 80 min⁻¹
Ratio [3]: 62
Ratio [4]: 3187
Structure (SMILES): CN1CC=C(CCc2cccc3ccccc23)CC1

TN [1]: 9.2 min⁻¹
TN [2]: 193 min⁻¹
Ratio [3]: 1250
Ratio [4]: 139
Structure (SMILES): CN1CC=C(Cc2ccccc2)CC1

TN [1]: 10 min⁻¹
TN [2]: 283 min⁻¹
Ratio [3]: 963
Ratio [4]: 13
Structure (SMILES): NCc1ccccc1 [BENZYLAMINE]

Ratio [6]: 1964
TN [1]: 146 min⁻¹
TN [2]: 165 min⁻¹
Ratio [4]: 860
Structure (SMILES): NCCC(=O)c1ccccc1N [KYNURAMINE]
